From ChEMBL document CHEMBL1140222, “Identification of G protein-coupled receptor 120-selective agonists derived from PPARgamma agonists” (J Med Chem, 2008)
Activity calls are given as the source filed them. The calls are words filed in the database; no cut-off is given here.

Key:
[1] = target: T1, Free fatty acid receptor 4 (Homo sapiens) (UniProt Q5NUL3); experiment: Agonist activity at human GPR120-G-alpha-16 fusion protein expressed in Flp-in HEK293 cells assessed as effect on intracellular calcium concentration at 10 uM by FLIPR assay relative to […]; format: functional, cell-based
T1 sequence (whole entry): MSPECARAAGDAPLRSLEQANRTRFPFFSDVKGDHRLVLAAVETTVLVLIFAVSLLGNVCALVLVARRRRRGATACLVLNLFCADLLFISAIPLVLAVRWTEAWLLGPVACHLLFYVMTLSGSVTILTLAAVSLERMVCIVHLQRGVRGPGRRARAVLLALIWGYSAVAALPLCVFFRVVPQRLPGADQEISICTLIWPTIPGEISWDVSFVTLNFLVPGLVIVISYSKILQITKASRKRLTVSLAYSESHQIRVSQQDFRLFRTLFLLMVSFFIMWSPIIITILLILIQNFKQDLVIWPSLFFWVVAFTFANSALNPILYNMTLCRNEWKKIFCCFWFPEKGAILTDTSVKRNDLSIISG
Outline: (§1)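 FLIPR fluorometric measurement of intracellular Ca2+ in HEK293 cells expressing human GPR40 or human GPR120. Test compound at 10 µM; response expressed as percent of that evoked by 10 µM α-linolenic acid reference. Means of at least three experiments.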

[2] = target: T2, Free fatty acid receptor 1 (Homo sapiens, UniProt O14842); experiment: Agonist activity at human GPR40 expressed in T-REx HEK293 cells assessed as effect on intracellular calcium concentration at 10 uM by FLIPR assay relative to […]; format: functional, cell-based; outline: as §1
[3] = target: T3, Free fatty acid receptor 4 (Homo sapiens, UniProt Q5NUL3); experiment: Agonist activity at human GPR120-G-alpha-16 fusion protein expressed in Flp-in HEK293 cells assessed as effect on intracellular calcium concentration by FLIPR assay; format: functional, cell-based
T3 sequence (Q5NUL3 whole entry): T1 sequence (whole entry)
Outline: (§2)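 Intracellular Ca2+ rise read by FLIPR in HEK293 cells expressing human GPR120 or human GPR40; EC50 values derived from concentration–response, means of at least three experiments.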

Homo sapiens = species on record: Homo sapiens; experiment: Selectivity index, ratio of EC50 for human GPR40 to EC50 for human GPR120
Outline: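 Selectivity index computed as EC50 at GPR40 divided by EC50 at GPR120, both from FLIPR Ca2+ assays in HEK293 cells expressing each human receptor; EC50 means of at least three experiments.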

[4] = target: T2, Free fatty acid receptor 1; experiment: Agonist activity at human GPR40 expressed in T-REx HEK293 cells assessed as effect on intracellular calcium concentration by FLIPR assay; format: functional, cell-based; outline: as §2
HEK293 = experiment: Agonist activity at PPAR expressed in HEK293 cells at 10 to 100 uM after 12 to 16 hrs by luciferase-beta galactosidase transactivation assay; format: functional, cell-based

T2 sequence (O14842 whole entry, the tested form may be a part): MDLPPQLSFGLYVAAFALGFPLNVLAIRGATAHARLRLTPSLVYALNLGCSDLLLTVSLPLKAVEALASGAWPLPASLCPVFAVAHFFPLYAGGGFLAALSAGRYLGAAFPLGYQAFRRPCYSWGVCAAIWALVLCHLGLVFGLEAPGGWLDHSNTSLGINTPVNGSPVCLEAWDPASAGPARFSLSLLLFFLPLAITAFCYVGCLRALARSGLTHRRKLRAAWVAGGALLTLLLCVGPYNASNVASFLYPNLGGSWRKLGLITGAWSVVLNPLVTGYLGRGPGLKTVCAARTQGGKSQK

| Activity [1] | Activity [2] | EC50 [3] | Ratio EC50 (Homo sapiens) | EC50 [4] | SMILES | Activity (HEK293) |
| --- | --- | --- | --- | --- | --- | --- |
| 58% | 99% |  |  |  | O=C(O)CCCCc1ccc(OCCN(c2ccccc2)c2ccccn2)cc1 |  |
| 37% | 27% |  |  |  | O=C(O)CCCc1ccc(OCCN(c2ccc3ccccc3c2)c2ccccn2)cc1 |  |
| 43% | 8% |  |  |  | O=C(O)CCCc1ccc(OCCN(c2ccccc2)c2nc3ccccc3o2)cc1 |  |
| 33% | 215% |  |  |  | CCCCN(CCOc1ccc(CCC(=O)O)cc1)c1ccccn1 |  |
| 78% | 26% |  |  |  | Cc1ccc(N(CCOc2ccc(CCCC(=O)O)cc2)c2ccccn2)cc1 |  |
| 0% | 0% |  |  |  | O=C(O)CCc1ccc(OCCN(c2ccccn2)c2ccccn2)cc1 |  |
| 0% | 121% |  |  |  | CCCCCCCCCN(CCOc1ccc(CCC(=O)O)cc1)c1ccccn1 |  |
| 106% | 30% | 1.7 µM | 12 | 21 µM | O=C(O)CCCc1ccc(OCCN(c2ccccc2)c2nccs2)cc1 |  |
| 81% | 43% |  |  |  | Cc1ccnc(N(CCOc2ccc(CCCC(=O)O)cc2)c2ccccc2)c1 |  |
| 41% | 10% |  |  |  | CCCCN(CCOc1ccc(CCCC(=O)O)cc1)c1ccccn1 |  |
| 115% | 26% | 1.2 µM | 16 | 19 µM | O=C(O)CCCc1ccc(OCCN(c2ccccc2)c2ccccn2)cc1 | inactive |
| 100% | 68% |  |  |  | O=C(O)CCCc1ccc(OCCN(c2ccccc2)c2cc(Cl)ccn2)cc1 |  |
| 88% | 21% |  |  |  | O=C(O)CCCc1ccc(OCCN(c2ccccc2)c2ccccc2)cc1 |  |

Second part, the molecule before the results:

| SMILES | Activity [1] | Activity [2] | EC50 [3] | Ratio EC50 (Homo sapiens) | EC50 [4] | Activity (HEK293) |
| --- | --- | --- | --- | --- | --- | --- |
| CN(CCOc1ccc(CCC(=O)O)cc1)c1ccccn1 | 0% | 58% |  |  |  |  |
| CCN(CCOc1ccc(CCC(=O)O)cc1)c1ccccn1 | 45% | 147% |  |  |  |  |
| O=C(O)CCCc1ccc(OCCN(c2cccc(F)c2)c2ccccn2)cc1 | 71% | 33% |  |  |  |  |
| CCCCCCN(CCOc1ccc(CCC(=O)O)cc1)c1ccccn1 | 31% | 104% |  |  |  |  |
| O=C(O)CCCc1ccc(OCCN(c2ccc(F)cc2)c2ccccn2)cc1 | 59% | 23% |  |  |  |  |
| O=C(O)CCCc1ccc(OCCN(c2ccccc2)c2cccc(Cl)n2)cc1 | 70% | 32% |  |  |  |  |
| O=C(O)CCc1ccc(OCCN(c2ccccc2)c2ccccn2)cc1 | 56% | 98% |  |  |  |  |
| Cc1cccc(N(CCOc2ccc(CCCC(=O)O)cc2)c2ccccc2)n1 | 81% | 34% |  |  |  |  |
| O=C(O)CCCc1ccc(OCCN(Cc2ccccc2)c2ccccn2)cc1 | 56% | 26% |  |  |  |  |
| O=C(O)CCCc1ccc(OCCN(c2cccnc2)c2ccccn2)cc1 | 65% | 1% |  |  |  |  |
| CCCCCCCN(CCOc1ccc(CCC(=O)O)cc1)c1ccccn1 | 0% | 99% |  |  |  |  |
| CC/C=C\C/C=C\C/C=C\CCCCCCCC(=O)O [LINOLENIC ACID] | 100% | 100% | 2.6 µM | 2 | 5.2 µM |  |
| CCCN(CCOc1ccc(CCC(=O)O)cc1)c1ccccn1 | 57% | 125% |  |  |  |  |
| O=C(O)CCCc1ccc(OCCN(c2ccccc2)c2nc3ccccc3s2)cc1 | 73% | 32% |  |  |  |  |
